Assay results as given in ChEMBL document CHEMBL4304791, “DABMA: A Derivative of ABMA with Improved Broad-Spectrum Inhibitory Activity of Toxins and Viruses” (ACS Med Chem Lett, 2019).
The source made the active and inactive calls. The calls are words filed in the database; no cut-off is given here.

How the values were obtained:
L929 [1] = assay: Cytoprotective activity in Pseudomonas aeruginosa exotoxin induced toxicity in mouse L929 cells assessed as protection factor after 18 hrs by liquid scintillation analysis relative to untreated control; type: functional
Outline: (§1)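 L929 cells were intoxicated with increasing doses of Pseudomonas exotoxin A for 18 h with compound (30 μM) or DMSO present. Protein synthesis was measured; duplicate wells, mean ± SD, one representative experiment (n = 3).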

Vero [2] = assay: Inhibition of TcsL-induced cytotoxicity against African green monkey Vero cells assessed as reversal of toxin-induced cell rounding at 30 uM in presence of TcsL after 16 hrs by inverted microscopic analysis relative to ABMA; type: functional, Chlorocebus sabaeus
Outline: (§2)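 Vero cells were given compound (30 μM) or DMSO, then increasing doses of TcdB for 4 h or TcsL for 16 h. Cell rounding was imaged by inverted microscope. Rounded cells were counted and normalised to total Hoechst-counterstained cells (>100 cells per treatment).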

[3] = Cytotoxicity against human A549 cells assessed as reduction in cell viability incubated for 24 hrs by Alamar blue assay; type: cell-based
Outline: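 A549 cytotoxicity by Alamar Blue viability assay; duplicate wells, mean ± SD, one representative experiment (n = 3).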

A549 [4] = assay: Selectivity index, ratio of CC50 for cytotoxicity against human A549 cells to EC50 for cytoprotective activity in diphtheria-induced cytotoxicity in human A549 cells
A549 [5] = assay: Inhibition of diphtheria induced toxicity in human A549 cells assessed as protection factor at 15 uM incubated for 20 hrs followed by replacement of [14c]-Leucine containing medium and measured after 4 hrs by liquid scintillation analysis relative to untreated control; type: functional
Outline: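 A549 cells were incubated with Baf A1 (0.15 nM), DABMA (15 μM), both, or DMSO vehicle before DT was added, with the compounds kept present throughout. Toxin protection was read as protein synthesis and expressed as protection factor.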

A549 [6] = assay: Inhibition of colony formation in human A549 cells assessed as reduction in colony forming unit at 30 to 60 uM incubated for 16 hrs followed by fresh medium supplementation and measured after 7 days by crystal violet-staining based assay; type: cell-based; settings: a549, 16 h
Outline: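 Colony-forming assay of A549 cells with compound at 30 or 60 μM, DMSO vehicle, and paclitaxel (5 μM) as positive control; n = 2.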

HUVEC [7] = assay: Cytoprotection activity in HUVEC assessed as inhibition of diphtheria induced toxicity by measuring protein synthesis at 15 to 60 uM incubated for 20 hrs followed by replacement of [14c]-Leucine containing medium and measured after 4 hrs by liquid scintillation analysis; type: functional, cell-based; settings: Homo sapiens
Vero [8] = assay: Cytoprotection activity in African green monkey Vero cells assessed as inhibition of diphtheria induced toxicity incubated for 20 hrs followed by replacement of [14c]-Leucine containing medium and measured after 4 hrs by liquid scintillation analysis; type: functional, cell-based; settings: Chlorocebus sabaeus
A-431 = assay: Cytoprotection activity in human A431 cells assessed as inhibition of diphtheria induced toxicity incubated for 20 hrs followed by replacement of [14c]-Leucine containing medium and measured after 4 hrs by liquid scintillation analysis; type: functional, cell-based
DLD-1 = assay: Cytoprotection activity in human DLD1 cells assessed as inhibition of diphtheria induced toxicity incubated for 20 hrs followed by replacement of [14c]-Leucine containing medium and measured after 4 hrs by liquid scintillation analysis; type: functional, cell-based
A549 [9] = assay: Increase in cholesterol accumulation in human A549 cells at 30 uM incubated for 18 hrs by choelesterol-avid filipin-3 staining based confocal microscopic analysis; type: functional, cell-based
Outline: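 A549 cells were treated 18 h with compound or DMSO, fixed, and stained with Filipin III for cholesterol. Confocal imaging; fluorescence quantified in >30 cells (mean ± SEM), unpaired t test versus DMSO.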

A549 [10] = assay: Induction of lysosomal activation in human A549 cells assessed as increase in endosomal volume by measuring Rab7 expression at 30 uM incubated for 6 hrs by immunostaining based confocal microscopic analysis; type: functional, cell-based
Outline: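 A549 cells were pretreated 6 h with compound or DMSO and immunostained for Rab7, with DAPI nuclei. Confocal imaging; fluorescence quantified in >30 cells (mean ± SEM), unpaired t test versus DMSO.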

Vero [11] = assay: Inhibition of TcsL-induced cytotoxicity against African green monkey Vero cells assessed as reversal of toxin-induced cell rounding at 30 uM in presence of TcsL after 16 hrs by inverted microscopic analysis; type: functional, cell-based; settings: Chlorocebus sabaeus; outline: as §2
Vero [12] = assay: Inhibition of TcsL-induced cytotoxicity against African green monkey Vero cells assessed as reversal of toxin-induced cell rounding after 16 hrs by inverted microscopic analysis; type: functional, cell-based; settings: Chlorocebus sabaeus; outline: as §2
L929 [13] = assay: Cytoprotective activity in Pseudomonas aeruginosa exotoxin-induced toxicity in mouse L929 cells assessed as protection of protein synthesis after 18 hrs followed by replacement of [14c]-Leucine containing medium and measured after 4 hrs by liquid scintillation analysis by liquid scintillation analysis; type: functional, cell-based; outline: as §1
Lyssavirus rabies = assay: Antiviral activity against RABV infected in BSR cells preincubated for 4 hrs followed by viral infection and further incubated with compounds for 24 hrs by immunostaining-based assay; type: functional, organism-based
Outline: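 BSR cells were pretreated 4 h with compound, then infected with RABV (MOI = 14) for 1 h. Cells were washed and kept with compound for 24 h, then fixed and immunostained for the RABV ribonucleocapsid (RNP). Nuclei and RNP images from 15 fields per well (>10,000 cells) were used to calculate percent inhibition.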

Zaire ebolavirus [14] = assay: Antiviral activity against Zaire EBOV-Mayinga expressing GFP infected in human HeLa cells preincubated for 1 hr followed by viral infection after 24 hrs by DAPI-staining based fluorescence assay; type: functional, organism-based; settings: Zaire, 1976, HeLa
Zaire ebolavirus [15] = assay: Antiviral activity against Zaire EBOV-mayinga expressing GFP infected in human HeLa cells preincubated for 1 hr followed by viral infection after 24 hrs by DAPI-staining based fluorescence assay relative to control; type: functional, 1976
[16] = Cytotoxicity against human HeLa cells assessed as reduction in cell viability incubated for 20 hrs by Alamar blue assay; type: cell-based
Zaire ebolavirus [17] = assay: Potency index, ratio of ABMA EC50 to compound EC50 for antiviral activity against Zaire Ebola virus -Mayinga expressing GFP infected in human HeLa cells; type: functional, 1976
A549 [18] = assay: Induction of lysosomal activation in human A549 cells assessed as increase in endosomal volume by measuring Lamp 1 expression at 30 uM incubated for 6 hrs by immunostaining based confocal microscopic analysis; type: functional, cell-based
A549 [19] = assay: Induction of morphological changes in human A549 cells assessed as change in mitochondria at 30 uM incubated for 24 hrs by MitoTracker Red based inverted microscopic method; type: functional, cell-based
[20] = Selectivity index, ratio of CC50 for cytotoxicity against mouse L929 cells to EC50 for cytoprotective activity in Pseudomonas aeruginosa exotoxin-induced cytotoxicity in mouse L929 cells; type: toxicity, cell-based; settings: read-out: Ratio CC50/EC50
HeLa = assay: Cytotoxicity against human HeLa cells assessed as reduction in cell viability at >100 uM incubated for 20 hrs by Alamar blue assay; type: cell-based
HUVEC [21] = assay: Cytotoxicity against HUVEC assessed as reduction in cell viability at >100 uM incubated for 20 hrs and measured after 2 hrs by Alamar blue assay; type: cell-based; settings: human
[22] = Selectivity index, ratio of CC50 for cytotoxicity against human HeLa cells to ratio of EC50 for Antiviral activity against Zaire EBOV-mayinga strain expressing GFP infected in human HeLa cells; type: toxicity, cell-based; settings: read-out: Ratio CC50/EC50
A549 [23] = assay: Cytotoxicity against human A549 cells assessed as reduction in cell viability at 15 uM incubated for 20 hrs in presence of bafilomycin A1; type: cell-based; settings: a549, 20 h

## COc1ccc(Br)cc1CNC12CC3CC(C)(CC(C)(C3)C1)C2
L929 [1]
  fold change (FC): 4.8
Vero [2]
  fold change (FC): 5.6
[3]
  CC50 at 24 h: 120 µM
A549 [4]
  Ratio CC50/EC50: 4.7
A549 [5]
  fold change (FC): 6.3
A549 [6]
  Activity: Non-Toxic
HUVEC [7]
  Activity: Active
Vero [8]
  Activity: Active
A-431
  Activity: Active
DLD-1
  Activity: Active
A549 [9]
  Activity: Active
A549 [10]
  Activity: Active
Vero [11]
  inhibition: Active
Vero [12]
  EC50: 15.8 µM
L929 [13]
  EC50: 20.8 µM
Lyssavirus rabies
  inhibition: Active
Zaire ebolavirus [14]
  EC50: 0.908 µM
Zaire ebolavirus [15]
  inhibition (INH): >50%
[16]
  CC50 at 20 h: 117 µM
Zaire ebolavirus [17]
  Ratio EC50: 6.6
A549 [18]
  Activity: Active
A549 [19]
  Activity: inactive
[20]
  selectivity ratio: 4.35
HeLa
  Activity: Toxic
HUVEC [21]
  Activity: Toxic
[22]
  selectivity ratio: 120
A549 [23]
  Activity: Non-Toxic
